Data on three molecules can be found in article PMC12525009 (The Febs Journal, 2025).

Common to all, as to format: binding
Experiment [1] has as its target T1, MsrQ (Escherichia coli, UniProt P76343).
T1 sequence (P76343 1-211): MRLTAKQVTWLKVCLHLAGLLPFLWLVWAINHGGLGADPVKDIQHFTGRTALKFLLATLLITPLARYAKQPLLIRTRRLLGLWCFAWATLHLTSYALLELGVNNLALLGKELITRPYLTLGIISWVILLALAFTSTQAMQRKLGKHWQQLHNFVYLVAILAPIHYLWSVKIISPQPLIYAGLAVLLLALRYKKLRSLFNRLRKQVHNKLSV
Put plainly: quinone extraction of purified protein, HPLC-ECD-MS. The note with it: co-purified from E. coli; per holoprotein (heme content); pH 7.6, LMNG. The method, boiled down: (§1)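 Ni-NTA-purified MsrQ, in 50 mM Tris/HCl pH 7.6 with 0.004% LMNG, was quantified by heme content (pyridine hemochromogen, 556 nm). Quinones were extracted from […] protein with methanol/KCl, using 80 pmol UQ10 as internal standard. Two petroleum ether extractions were pooled, dried under N2 and taken up in ethanol. Fractions equal to 5 and 20 μg protein were run on HPLC-ECD-MS (m/z 500–900). MK8 was quantified against an MK7 curve (2–100 pmol) and UQ8 against a UQ10 standard.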

Experiment [2] addresses T1, MsrQ. Kind of experiment: HPLC of flavin released by heat denaturation of purified protein. The note with it: co-purified; 1 μM holoprotein (heme content).
For experiment [3], the target named is T1, MsrQ. Kind of experiment: quinone extraction of purified protein, HPLC-ECD-MS. The settings on record: co-purified from E. coli; per holoprotein (heme content); pH 7.6, LMNG. The method, boiled down:
as §1
This is another data set of the same source.

With `COC1=C(OC)C(=O)C(C/C=C(\C)CC/C=C(\C)CC/C=C(\C)CC/C=C(\C)CC/C=C(\C)CC/C=C(\C)CC/C=C(\C)CCC=C(C)C)=C(C)C1=O` [UQ8], on MsrQ [1], the “UQ8/MsrQ ^b , ^c” value amounted to 0.45 ± 0.06 mol UQ8 per mol MsrQ.
In the case of `Cc1cc2nc3c(=O)[nH]c(=O)nc-3n(C[C@H](O)[C@H](O)[C@H](O)COP(=O)(O)O)c2cc1C` [FMN], on MsrQ [2], the “FMN concentration in 1 μM MsrQ” value was 0.90 µM.
As to `CC(C)=CCC/C(C)=C/CC/C(C)=C/CC/C(C)=C/CC/C(C)=C/CC/C(C)=C/CC/C(C)=C/CC/C(C)=C/CC1=C(C)C(=O)c2ccccc2C1=O` [MK8], the “MK8/MsrQ ^b , ^d” value on MsrQ [3] is on record as 0.090 ± 0.020 mol MK8 per mol MsrQ.
